Source: PubChem (The Scripps Research Institute Molecular Screening Center)
OXTR potentiate: human OXTR potentiation; P30559; CHO-OTR cells, Fluo-8 calcium fluorescence, potentiator mode; 0% = oxytocin EC15, 100% = EC100; activation, % at 3 µM; 320,000 compounds, 0.061% hits;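 active means activation above that plate's cutoff, the mean activation of tested compounds plus 3 SD, cut at about 6.6% in these data, passing the limit was not always enough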;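 further: 100% uses oxytocin at 75 nM as the full agonist control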
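Assay system: CHO-OTR cells, human receptor / Also added: oxytocin at about EC15, sub-maximal agonist stimulus / Dosing: single dose, 3.0 µM nominal final compound concentration / Incubation: 6 min pre-incubation, 100 s read / Technique: Fluo-8 calcium dye fluorescence / Read-out: % activation vs EC15 and EC100 oxytocin / Benchmarks: EC15 oxytocin low, 75 nM oxytocin high / Replicates: singlicate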
OXTR agonist: human OXTR agonism; P30559; CHO-OTR cells, Fluo-8 calcium fluorescence; normalized: DMSO 0%, oxytocin 100%; activation, % at 3 µM; 320,000 compounds, 0.32% hits; AID 2435;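 active means activation above the mean of all tested compounds plus 3 SD, cutoff set per screening run, cut at about 20% in these data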;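 further: peak over basal fluorescence ratio from a 100 s FLIPR kinetic read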
V1R ag counter: V1a receptor agonism, counter-screen for OXTR agonists; P37288; CHO-V1R cells, Fluo-8 calcium fluorescence, agonist mode; 0% DMSO, 100% 3 nM vasopressin; activation, % at 3 µM; 320,000 compounds, 0.25% hits;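 active means activation above the mean activation of all tested compounds plus 3 SD, per screening run, cut at about 20% in these data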;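 further: signal is peak over basal fluorescence ratio across a 100 second FLIPR read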
Target sequence (P37288 whole entry, looked up): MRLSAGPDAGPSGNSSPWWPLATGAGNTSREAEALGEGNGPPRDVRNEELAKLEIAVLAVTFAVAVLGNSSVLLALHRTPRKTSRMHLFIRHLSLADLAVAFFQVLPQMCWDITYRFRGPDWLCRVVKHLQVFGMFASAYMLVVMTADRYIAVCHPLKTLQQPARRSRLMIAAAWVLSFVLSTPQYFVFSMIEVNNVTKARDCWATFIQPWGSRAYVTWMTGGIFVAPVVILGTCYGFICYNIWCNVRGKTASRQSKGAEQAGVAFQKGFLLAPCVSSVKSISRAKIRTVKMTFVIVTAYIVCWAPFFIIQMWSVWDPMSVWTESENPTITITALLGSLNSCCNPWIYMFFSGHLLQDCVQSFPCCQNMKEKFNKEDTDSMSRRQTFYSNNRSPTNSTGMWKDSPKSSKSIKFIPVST
TAAR1 antag: human TAAR1 antagonism. inhibition, % at 3 µM. 360,000 compounds, 1.5% hits. CHO RD-HGA16 TAAR1, Fluo-8 calcium fluorescence, antagonist;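 active means inhibition above a per-plate cutoff, the mean inhibition of test compounds on that plate plus 3 SD, cut at about 49% in these data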;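 further: 0% = DMSO plus EC80 beta-PEA response and 100% = DMSO alone without agonist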
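Test system: CHO RD-HGA16 cells bearing hTAAR1 | Reagent: β-PEA, EC80 | Compound dosing: 3 µM, single point | Schedule: Dye loading 75 min at 37 °C, then 30 min room temperature | Signal: Calcium fluorescence with Fluo-8 | Evaluation: Percent inhibition of PEA-evoked calcium signal, max/basal emission ratio | Control set: DMSO-only wells and EC80 β-PEA-stimulated wells | Repeats: Singlicate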
TAAR1 agonist: agonists of human TAAR1; Q96RJ0; CHO RD-HGA16 TAAR1, Fluo-8 calcium fluorescence; vehicle wells 0%, saturating PEA agonist 100%; activation, % at 3 µM; 360,000 compounds, 0.99% hits;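 active means activation above the mean activation of all test compounds in the run plus 3 SD, cut at about 38% in these data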
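System: CHO-derived RD-HGA16 cells with stable Gα16 and human TAAR1. Times: 17-24 h plating, Fluo-8 75 min 37 °C, 30 min RT. Measured by: calcium-sensitive Fluo-8 signal, excitation 470-495, emission 515-575 nm. Read-out basis: % activation relative to PEA EC100 response. Control set: DMSO and PEA EC100. Repeats: no replicates (n 1).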
* marks the source's active call; other numbers are inactive results; / = no result shown; ! = a repeat was not active. In the library only some 2.3% were active in any assay of this set; here they are far more common.

SMILES | OXTR potentiate | OXTR agonist | V1R ag counter | TAAR1 antag | TAAR1 agonist
Cc1ncc(CO)c2c1Oc1nc(-c3ccccc3)nc(SCC(=O)N3CCCCC3)c1C2 | -5 | 3 | 4 | 41 | 9
Cc1cc(C)nc(Nc2nc(C(N)Cc3ccc(F)cc3)cs2)n1 (stereo not drawn) | / | / | / | 2 | 28
O=C(NCc1ccccn1)c1cccc(NS(=O)(=O)c2ccc(Br)cc2)c1 | -10 | 5 | 6 | 3 | 9
CCN(C(=O)Cn1c(Cl)nc2c1c(=O)n(C)c(=O)n2C)C1CCCCC1 | 2 | 0 | 1 | 3 | 2
CCN(CC)c1ccc(S(=O)(=O)N2CCOCC2)cc1NC(=O)COC(=O)/C=C/c1ccc(C)o1 | -4 | -2 | 0 | 65* | 8
C[C@@H](C(=O)NCc1ccccc1)[C@H]1C[C@]1(C)[C@H](NC(=O)OCc1ccccc1)c1ccccc1 | -24 | -1 | 0 | 62* | 13
CCCC1/C(=N/O)CC(c2ccccc2)NC1c1ccccc1 (stereo not drawn) | -29 | 0 | 3 | 57* | 18
c1ccc(Nc2ccc3c4c(cccc24)CC3)cc1 | -3 | 1 | 4 | 38 | 23
CCOC(=O)C1(C)CCN1C(=O)c1ccc2c(c1)CCO2 (stereo not drawn) | / | / | / | -15 | 2
CCN(C(=O)COc1cc(=O)n(CC)c2ccccc12)c1cc(Cl)ccc1OC | -1 | -1 | 0 | 49* | 8
COc1ccc(-c2nn(-c3ccccc3)cc2/C=N/NC(=O)c2ccc(Br)o2)cc1 | -14 | 2 | 2 | 61* | 18
COc1ccc(NC(=S)c2ccncc2)cc1 | -14 | 3 | 4 | 3 | 41*
COc1ccc(-c2csc(NC(=O)CCS(=O)(=O)c3ccccc3)n2)c(OC)c1 | -6 | 3 | 5 | 55* | 12
C=CCN1C=CC(=C/C=C(/C#N)C(=O)OCC)C=C1 | -8 | 29* | 21* | 21 | 32
C=CCN(c1ccccc1Cl)S(=O)(=O)c1cccc(C(=O)NCCc2ccc(OC)cc2)c1 | -12 | -1 | 2 | 61* | 5
CCCC(=O)Nc1ccc(C(=O)NNC(=S)NC(=O)c2cccs2)cc1 | -3 | -2 | -1 | -16 | 2
Cc1ccccc1N1CCN(C(=S)c2ccc(-c3cccc([N+](=O)[O-])c3)o2)CC1 | -9 | -1 | 1 | -18 | 10
COc1ccc2ccccc2c1/C=N/NC(=O)c1nnn(-c2nonc2N)c1C(C)C | -10 | 1 | 4 | 55* | 7
CCCOc1cc(N(CC)CC)ccc1/C=C(/C#N)c1nc2ccc(C)cc2[nH]1 | -14 | 33* | 27* | 77* | 41*
CCOC(=O)C1=C(C)Nc2ccccc2N=C1NC(=O)C1CCN(C(=O)c2ccccc2C)CC1 | 3 | 1 | -1 | 49* | 10
O=C(CSC1=NS(=O)(=O)c2cc(F)ccc2N1)Nc1ccccc1 | -8 | 0 | 0 | -29 | 1
Cn1c(C(=O)N2CCN(c3ccc(Cl)cc3)CC2)cc2c(=O)[nH]c3ccccc3c21 | -24 | 1 | 4 | 11 | 18
CC(=O)Nc1nnc([N+](=O)[O-])s1 | / | / | / | 3 | 2
CCOC(=O)c1sc2nc(CSc3ccccc3)nc(N3CCCN(C)CC3)c2c1C | -8 | 17 | 7 | -13 | 38*
OC[C@@H]1CN(CCN2CCOCC2)C[C@H](n2cnc3c(NC4CCC4)ncnc32)O1 | / | / | / | -17 | 0
SMILES | OXTR potentiate | OXTR agonist | V1R ag counter | TAAR1 antag | TAAR1 agonist
O=c1oc(=S)oc2c1[C@H](c1ccc(Cl)cc1)O[C@H](C1CC1)C2 | / | / | / | -7 | 2
Cc1ccc(CNn2cn[nH]c2=S)cc1 | 2 | 0 | 0 | -13 | 0
COc1ccccc1CN1CC(C(=O)NCc2c(F)ccc(C)c2F)CCC1=O (stereo not drawn) | -8 | 1 | 2 | -13 | 2
O=C(N1CCOCC1)N1[C@H](COCc2ccccc2)C=CS1(=O)=O | / | / | / | -13 | 5
COc1ccc(S(=O)(=O)CC(=O)c2cc3cc(Br)ccc3oc2=O)cc1 | -11 | 1 | 1 | 43 | 42*
O=C(Nc1ccccc1)Nc1ccc(Nc2ccccc2)cc1 | -6 | 4 | 4 | 15 | 21
Cc1nn(-c2ccccc2)c2nc(N)c(C#N)c(-c3ccc(O)c(O)c3)c12 | -11 | 4 | 5 | 51* | 8
Cc1cc(NC(=O)CSc2nc3c(cc2C#N)CCC3)no1 | 2 | 0 | 0 | -10 | -2
Cc1ccccc1S(=O)(=O)NC(=O)C1(C)CCN1C(=O)CC1CCCCC1 (stereo not drawn) | / | / | / | -3 | 1
COc1cc(NC(=O)c2csc(N)n2)cc(C(=O)Nc2cccc(C(F)(F)F)c2)c1 | -15 | -2 | -1 | 53*! | 5
CCc1nc2ccc(C(=O)Nc3ccc(C(N)=O)cc3)cn2c1N(C)CCC(C)C | / | / | / | 26 | 43*
O=C(c1cc(Cl)nc2ccccc12)N1CCN(S(=O)(=O)c2cccc(C(F)(F)F)c2)CC1 | -4 | -1 | -1 | 9 | 1
Cc1c(C(=O)NN2CCOCC2)oc2c1ccc1ccccc12 | -13 | -2 | -2 | -1 | 2
O=C(NCCN1CCC(n2c(=O)[nH]c3ccccc32)CC1)c1cccc2c1-c1ccccc1C2=O | / | / | / | 59* | 10
CCN(CC)c1ccc(/C=C(\C#N)c2ccccn2)cc1 | -10 | 2 | 4 | / | /
Cc1ccc(-n2ncc3c(N4CCN(c5ccccc5)CC4)ncnc32)c(C)c1 | -7 | 5 | 4 | 62* | 12
COc1cccc(NC(=O)Cc2csc(NC(=O)Nc3ccccc3OC)n2)c1 | -11 | -1 | 0 | 56* | 12
C=CCn1c(CSCc2ccc(Cl)cc2)nnc1SCC(=O)NCc1ccccc1 | -22 | 0 | 4 | 44 | 18
CNC(=O)N(O)C1N(/N=C/c2ccc(N(C)C)cc2)C(=S)SC1(C)C (stereo not drawn) | -6 | 1 | 2 | -1 | 0
COc1cc(CCN(C(=O)c2cc3ccccc3[nH]2)C(C)c2nc3ccccc3[nH]2)cc(OC)c1 (stereo not drawn) | / | / | / | 65* | 2
Cc1ccsc1/C=N/NC(=O)c1nnn(-c2nonc2N)c1CN(C)c1ccccc1 | -13 | 6 | 7 | 49* | 7
Cc1ccc(C(=O)Nc2cccc(-c3cnc4ccccc4n3)c2)cc1 | -6 | 0 | 0 | 1 | 3
CC(C)CC1Nc2ncnc(N3CCCCC3)c2N(Cc2ccc(Br)cc2)C1=O (stereo not drawn) | -10 | -3 | -1 | -5 | 6
COc1ccccc1NC(=O)c1cc(-c2cc(OC)c(OC)c(OC)c2)nc2ccccc12 | -3 | 0 | 0 | 19 | 2
